ChEMBL document CHEMBL1146069, “Photodynamic efficiency of diethylene glycol-linked glycoconjugated porphyrins in human retinoblastoma cells” (J Med Chem, 2006)

Columns and labels:
Y79 [1] = assay: Cellular uptake in human Y79 cells relative to unglycosylated TPP(p-DegOH)3; assay type: ADME, cell-based
B16 [2] = assay: Cellular uptake in mouse B16 cells relative to unglycosylated TPP(p-DegOH)3; assay type: ADME, cell-based
HT-29 [3] = assay: Cellular uptake in human HT29 cells relative to unglycosylated TPP(p-DegOH)3; assay type: ADME, cell-based
[4] = Partition coefficient of the compound, log P; assay type: physicochemical; settings: octanol/water
Y79 [5] = assay: Toxicity against human Y79 cells at 2 uM after 4 hrs in dark; assay type: cell-based; settings: y79, 4 h
Procedure, shortened: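 Y79 cells were plated at 2 × 10^5 cells/mL in COON's medium with 2% FCS. They were exposed to 2 µM dye (DMSO stock diluted in medium) for 4 h in the dark, then centrifuged, washed and resuspended in fresh complete medium with no irradiation. Survival fraction was measured by MTT at 570/640 nm.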

Y79 [6] = assay: Survival of human Y79 cells at 2 uM irradiated with 514 nM light at the fluence of 1 J/cm2 after 4 hrs; assay type: functional; settings: Y79, light or radiation study, read-out: LD50 (the source's name)
Procedure, shortened: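 Y79 retinoblastoma cells (ATCC, suspension in COON's medium with 20% FCS) plated at 2 × 10^5 cells/mL in COON's with 2% FCS. Dye added from a 5 mg/mL DMSO stock, incubated 4 h in the dark, then cells centrifuged, washed and resuspended in fresh complete medium. Ar+ laser irradiation at 514 nm, 1 J/cm2. MTT viability read 24 h later at 570/640 nm.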

B16 [7] = assay: Survival of mouse B16 cells at 2 uM irradiated with 514 nM light at the fluence of 5 J/cm2 after 4 hrs; assay type: functional; settings: B16, light or radiation study, read-out: LD50 (the source's name)
Procedure, shortened: (§1)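 Adherent cells (human HT29 colorectal adenocarcinoma; murine B16 melanoma) seeded at 10^5 cells/mL. Dye added from a DMSO stock and incubated 4 h in DMEM with 2% FCS in the dark. Irradiation at 514 nm, 5 J/cm2, in the same dye-containing medium. Survival measured by MTT colorimetric assay.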

HT-29 [8] = assay: Survival of human HT29 cells at 2 uM irradiated with 514 nM light at the fluence of 5 J/cm2 after 4 hrs; assay type: functional; settings: HT-29, light or radiation study, read-out: LD50 (the source's name); procedure, shortened: as §1

| SMILES | Ratio (Y79 [1]) | Ratio (B16 [2]) | Ratio (HT-29 [3]) | logP [4] | Activity (Y79 [5]) | CC50 (Y79 [6]) [nM] | CC50 (B16 [7]) [nM] | CC50 (HT-29 [8]) [nM] |
| --- | --- | --- | --- | --- | --- | --- | --- | --- |
| OCCOCCOc1ccc(-c2c3nc(c(-c4ccccc4)c4ccc([nH]4)c(-c4ccc(OCCOCCO)cc4)c4ccc([nH]4)c(-c4ccc(OCCOCCO)cc4)c4nc2C=C4)C=C3)cc1 | 1 | 1 | 1 | > 2 | Not Active | > 2000 | – | – |
| OC[C@H]1O[C@@H](SCCOCCOc2ccc(-c3c4nc(c(-c5ccccc5)c5ccc([nH]5)c(-c5ccc(OCCOCCS[C@@H]6O[C@H](CO)[C@H](O)[C@@H](O)[C@H]6O)cc5)c5ccc([nH]5)c(-c5ccc(OCCOCCS[C@@H]6O[C@H](CO)[C@H](O)[C@@H](O)[C@H]6O)cc5)c5nc3C=C5)C=C4)cc2)[C@H](O)[C@H](O)[C@H]1O | 3.5 | 2.7 | 3 | -0.07 | Not Active | 600 | 2000 | 820 |
| OC[C@H]1O[C@@H](OCCOCCOc2ccc(-c3c4nc(c(-c5ccccc5)c5ccc([nH]5)c(-c5ccc(OCCOCCO[C@@H]6O[C@H](CO)[C@H](O)[C@@H](O)[C@H]6O)cc5)c5ccc([nH]5)c(-c5ccc(OCCOCCO[C@@H]6O[C@H](CO)[C@H](O)[C@@H](O)[C@H]6O)cc5)c5nc3C=C5)C=C4)cc2)[C@H](O)[C@H](O)[C@H]1O | 3.7 | 4 | 4.4 | 0.23 | Not Active | 600 | 680 | 250 |
| OC[C@H]1O[C@H](OCCOc2ccc(-c3c4nc(c(-c5ccccc5)c5ccc([nH]5)c(-c5ccc(OCCO[C@H]6O[C@H](CO)[C@@H](O)[C@@H](O)[C@@H]6O)cc5)c5ccc([nH]5)c(-c5ccc(OCCO[C@H]6O[C@H](CO)[C@@H](O)[C@H](O)[C@@H]6O)cc5)c5nc3C=C5)C=C4)cc2)[C@@H](O)[C@@H](O)[C@@H]1O | 1.6 | 1.8 | 1.7 | 0.78 | Not Active | 600 | 850 | 440 |
| OC[C@H]1O[C@H](OCCOCCOc2ccc(-c3c4nc(c(-c5ccccc5)c5ccc([nH]5)c(-c5ccc(OCCOCCO[C@H]6O[C@H](CO)[C@@H](O)[C@H](O)[C@@H]6O)cc5)c5ccc([nH]5)c(-c5ccc(OCCOCCO[C@H]6O[C@H](CO)[C@@H](O)[C@H](O)[C@@H]6O)cc5)c5nc3C=C5)C=C4)cc2)[C@@H](O)[C@@H](O)[C@@H]1O | 4.9 | 6.5 | 5 | 0.02 | Not Active | 350 | 430 | 350 |
| OC[C@H]1O[C@H](OCCOCCOc2ccc(-c3c4nc(c(-c5ccccc5)c5ccc([nH]5)c(-c5ccc(OCCOCCO[C@H]6O[C@H](CO)[C@H](O)[C@@H](O)[C@H]6O)cc5)c5ccc([nH]5)c(-c5ccc(OCCOCCO[C@H]6O[C@H](CO)[C@H](O)[C@@H](O)[C@H]6O)cc5)c5nc3C=C5)C=C4)cc2)[C@H](O)[C@H](O)[C@H]1O | 2 | – | 1.8 | 0.5 | Not Active | 50 | 100 | 820 |
| OC[C@H]1O[C@H](SCCOCCOc2ccc(-c3c4nc(c(-c5ccccc5)c5ccc([nH]5)c(-c5ccc(OCCOCCS[C@H]6O[C@H](CO)[C@@H](O)[C@H](O)[C@@H]6O)cc5)c5ccc([nH]5)c(-c5ccc(OCCOCCS[C@H]6O[C@H](CO)[C@@H](O)[C@H](O)[C@@H]6O)cc5)c5nc3C=C5)C=C4)cc2)[C@@H](O)[C@@H](O)[C@@H]1O | 1.4 | 1.3 | 1.2 | 0.46 | Not Active | 650 | 2000 | > 2000 |
